Laboratory results as given in ChEMBL document CHEMBL1156237, “Antiviral activity of benzimidazole derivatives. II. Antiviral activity of 2-phenylbenzimidazole derivatives” (Bioorg Med Chem, 2010).
The source made the active and inactive calls. The rule behind the calls is not given here.

What was measured:
Coxsackievirus B2 = experiment: Antiviral activity against Human coxsackievirus B2 Ohio-1 infected in african green monkey Vero cells after 3 days by plaque reduction assay; assay type: functional, organism-based, Coxsackievirus B2 (strain Ohio-1)
Procedure, shortened: (§1)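 Plaque reduction assay. Vero 76 cells at 2 × 10^5/well, grown overnight to confluence in D-MEM with 10% FBS. Infected 2 h with 50–100 PFU/well, unadsorbed virus removed. Overlay of D-MEM with 1% inactivated FBS and 0.75% methylcellulose, with or without serial compound dilutions. Incubated at 37 °C for 3 days (HSV-1 KOS, CVB-2 Ohio-1) or 5 days (RSV A2). Fixed and stained with crystal violet in 50% ethanol; plaques counted; EC50 by linear regression.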

Yellow fever virus = experiment: Antiviral activity against Yellow fever virus 17D infected in BHK cells assessed as protection from virus-induced cytopathogenicity after 3 to 4 days by MTT method; assay type: functional, organism-based
[1] = test system: Human immunodeficiency virus 1; experiment: Antiviral activity against HIV1 3B infected in human MT4 cells assessed as protection from virus-induced cytopathogenicity after 4 days by MTT method; assay type: functional, organism-based
Procedure, shortened: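 MT-4 cells, 1 × 10^4/well in RPMI with or without serial compound dilutions, infected with HIV-1 IIIB, 100 CCID50 (m.o.i. 0.01). Protection from virus-induced cytopathogenicity read by MTT.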

[2] = Cytotoxicity against african green monkey Vero cells; assay type: cell-based; conditions: chlorocebus sabaeus
Procedure, shortened: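 Vero 76 monolayers exposed to serial compound dilutions, run in parallel on the same 24-well plates as the plaque-reduction assays. CC50 is the concentration reducing viability of mock-infected cells by 50%.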

[3] = test system: Bovine viral diarrhea virus 1; experiment: Antiviral activity against Bovine viral diarrhea virus NADL infected in MDBK cells assessed as protection from virus-induced cytopathogenicity after 3 to 4 days by MTT method; assay type: functional, organism-based, Bovine viral diarrhea virus 1-NADL
Procedure, shortened: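 Cytopathogenicity protection assay. MDBK cells at 3 × 10^4/well, grown overnight to confluence. Infected with BVDV NADL at m.o.i. 0.01 in MEM-E with 0.5% inactivated FBS, 1 mM Na pyruvate and 1% kanamycin. Serial compound dilutions added after 1 h. After 3–4 days at 37 °C, viability read by MTT; EC50 is the concentration giving 50% protection.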

MT4 = experiment: (§2) Cytotoxicity against human MT4 cells after 96 hrs by MTT assay; assay type: cell-based; conditions: mt4, 96 h, 96 h
Procedure, shortened: (§3)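 Exponentially growing MT-4 cells at 1 × 10^5 cells/mL in RPMI-1640 with 10% FCS, exposed to serial compound dilutions at 37 °C, 5% CO2. Viability by MTT after 96 h; CC50 is the concentration reducing viability of mock-infected cells by 50%.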

[4] = Cytotoxicity against MDBK cells after 48 to 96 hrs by MTT assay; assay type: cell-based, Bos taurus; conditions: cattle
Procedure, shortened: (§4)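 Cell seeding: MDBK at 6 × 10^5 cells/mL in MEM-E with 10% horse serum and 1 mM Na pyruvate; BHK at 1 × 10^6 cells/mL in MEM-E with 10% FBS. Serial compound dilutions, 37 °C, 5% CO2. Viability of mock-infected cells by MTT after 48–96 h; CC50 is the concentration reducing viability by 50%.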

[5] = test system: Vesicular stomatitis virus; experiment: Antiviral activity against VSV Indiana lab infected in african green monkey Vero cells after 2 days by plaque reduction assay; assay type: functional, organism-based
[6] = Cytotoxicity against BHK cells after 48 to 96 hrs by MTT assay; assay type: cell-based, Mesocricetus auratus; conditions: hamster; procedure, shortened: as §4
[7] = test system: Respiratory syncytial virus; experiment: Antiviral activity against RSV A2 infected in african green monkey Vero cells after 5 days by plaque reduction assay; assay type: functional, organism-based; conditions: human respiratory syncytial virus, A2, Vero, 120 h; procedure, shortened: as §1
[8] = Selectivity index, ratio of CC50 for human MT4 cells to EC50 for Vaccinia virus Elstree-Lister; assay type: toxicity, cell-based; conditions: read-out: Ratio CC50/EC50
Vaccinia virus = experiment: Antiviral activity against Vaccinia virus Elstree-Lister infected in african green monkey Vero cells after 3 days by plaque reduction assay; assay type: functional, organism-based; conditions: Orthopoxvirus vaccinia, 72 h
[9] = Selectivity index, ratio of CC50 for african green monkey Vero cells to EC50 for Vaccinia virus Elstree-Lister; assay type: toxicity, cell-based; conditions: read-out: Ratio CC50/EC50
Human alphaherpesvirus 1 = experiment: Antiviral activity against HSV1 KOS infected in african green monkey Vero cells after 3 days by plaque reduction assay; assay type: functional, organism-based; conditions: Human alphaherpesvirus 1, KOS, 72 h; procedure, shortened: as §1
[10] = as §2; assay type: cell-based; conditions: MT4 cells; procedure, shortened: as §3
Poliovirus 1 = experiment: Antiviral activity against Polio virus type1 Sabin strain Chat infected in african green monkey Vero cells after 2 days by plaque reduction assay; assay type: functional, organism-based, Human poliovirus 1 strain Sabin; conditions: Enterovirus C, 48 h

Structure (SMILES) | EC50 (Coxsackievirus B2; vero) [µM] | EC50 (Yellow fever virus) [µM] | Activity [1] | CC50 [2] [µM] | EC50 ([3]; mdbk) [µM] | CC50 (MT4) [µM] | CC50 ([4]; mdbk) [µM] | Activity [5] | CC50 [6] [µM] | EC50 [7] [µM] | EC50 (Coxsackievirus B2; Enterovirus B, Vero, 72 h) [µM] | selectivity ratio [8] | EC50 (Vaccinia virus) [µM] | selectivity ratio [9] | EC50 (Human alphaherpesvirus 1) [µM] | EC50 ([3]; Bovine viral diarrhea virus isolates and strains, MDBK) [µM] | CC50 at 96 h [10] [µM] | CC50 ([4]; MDBK cells) [µM] | EC50 (Poliovirus 1) [µM]
O=C(CN1CCOCC1)Nc1ccc(-c2nc3cc(Cl)c(Cl)cc3[nH]2)cc1 | > 100 | > 100 | inactive | > 100 | > 100 | > 100 | > 100 | inactive | > 100 | – | – | – | – | – | – | – | – | – | –
O=[N+]([O-])c1ccc(-c2nc3cc(Cl)c(Cl)cc3[nH]2)cc1 | – | > 100 | inactive | ≥ 100 | – | – | – | inactive | > 100 | > 100 | > 100 | 170 | 0.1 | ≥ 1000 | > 100 | > 56 | 17 | 56 | > 100
